Measurements reported in ChEMBL document CHEMBL4513216, “Probing the Open Global Health Chemical Diversity Library for Multistage-Active Starting Points for Next-Generation Antimalarials” (ACS Infect Dis, 2020).

assay: Toxicity liver stage against HepG2, at 10uM; format: cell-based; parameters: test concentration 10 uM, cell line HepG2-A16-CD81EGFP; settings: human, HepG2-A16-CD81EGFP cells; read-out: INHIBITION
In short: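 Uninfected HepG2-A16-CD81EGFP cells, 3 × 10^3 per well, 1536-well, plated on prespotted compound at 10 μM final, parasite-free screening media added to match infected plates; puromycin 10 μM positive, DMSO 0.5% negative; run in parallel with 48 h PbLuc assay at 37 °C, 5% CO2; viability by CellTiter-Glo luminescence, normalized to controls.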

| Structure (SMILES) | cytotoxicity at 10 µM [%] |
| --- | --- |
| Cc1cc(=O)[nH]c(-n2nc(C)c(CCC(=O)Nc3nc(C)cs3)c2C)n1 | 5.61 |
| COc1nccnc1-c1cc(NC2CCNCC2)nc2[nH]ccc12 | -10.7 |
| CN(C)CCNC(=O)c1ccn(-c2ccc3ccccn23)n1 | -0.0395 |
| O=C1CC(c2ccc(C(=O)O)cc2)c2ncn(-c3ccc(Cl)cc3)c2N1 (centres undefined) | -2.14 |
| O=C(NC1CCN(CC2CC2)C1)c1ccc(C(=O)c2cc[nH]c2)cc1 (centres undefined) | -6.14 |
| CCC(C)(NCc1cccc(NC(C)=O)c1)c1nc(C)cs1 (centres undefined) | -2.27 |
| CCNc1ncc(C(=O)N[C@H](C(N)=O)c2ccccc2)cn1 | 10.6 |
| Cc1nc(C(F)(F)F)nc(N2CCC(O)(C(=O)O)CC2)c1C | 10.4 |
| Cc1cc(-c2nccs2)nc(C2CCN(Cc3cccs3)CC2)n1 | 6.81 |
| CCC[C@@H]1CN(Cc2cnc3c(S(C)(=O)=O)cnn3c2)C[C@H]1N(C)C | -2.12 |
| O=S1(=O)C[C@@H]2[C@H](C1)N(Cc1ccc3ccccc3c1)CCN2CC1CC1 | 1.99 |
| CCc1ccc(S(=O)(=O)N2CCC3(CC(C(=O)NC)=NO3)C2)cc1 (centres undefined) | -2.16 |
| c1ccc2oc(CCCN3CCOC(Cn4cncn4)C3)nc2c1 (centres undefined) | 1.52 |
| COc1ccc(CN[C@@H]2CO[C@H](CNC(=O)N3CCOCC3)[C@H]2O)cc1 | -1.57 |
| COc1cnc(N2C[C@@H](CN3CCOCC3)[C@@H](CO)C2)nc1 | -9.25 |
| Cc1nn(C2CCS(=O)(=O)C2)c(O)c1Cc1ccccc1 (centres undefined) | -44.6 |
| O=C(CCOc1ccccc1)N1CCCC(n2cncn2)C1 (centres undefined) | -2.95 |
| c1coc(CN2CCC3(CC2)COC(COCC2CCOCC2)C3)c1 (centres undefined) | 4.67 |
| Cc1nc(CN2CCCC(N(C)c3cnc4ccccc4n3)C2)no1 (centres undefined) | -14.6 |
| CCOC1CCN(C(=O)c2cc(-c3ccc(Cl)cc3)on2)CC1 | -5.08 |
| COCC(=O)Nc1ccccc1-c1ccc(=O)n(C)n1 | 4.51 |
| CCCOC1CCCN(Cc2nc(-c3ccc(F)cc3F)oc2C)C1 (centres undefined) | -51.1 |

| Structure (SMILES) | cytotoxicity at 10 µM [%] |
| --- | --- |
| COCC(=O)NC(c1ccc(Cl)cc1)c1noc(C)n1 (centres undefined) | 6.66 |
| CCC(=O)N1CCC(Cc2nccnc2Nc2ccccn2)CC1 | 5.82 |
| Cn1cnc(S(=O)(=O)N2C[C@H]3CC[C@@H](C2)N(Cc2cscn2)C3=O)c1 | -20.2 |
| CC(C)C(=O)N1CC2(CCN(CC(C)(C)C)CC2)C1 | -5.28 |
| CC(C)c1cccc(-n2cc(O)c(C(=O)NCCCn3cccn3)n2)c1 | -1.59 |
| CCNc1cc2c(nn1)CCN(C(=O)c1ccc3c(c1)OCO3)C2 | -13.5 |
| COc1ccccc1CN1CC[C@H]2[C@@H](C1)[C@H](c1ccsc1)CN2C(C)=O | -12.4 |
| O=C(c1ncc[nH]1)N1CCC(n2cc(-c3cccc(Cl)c3)nn2)CC1 | 5.28 |
| CCCn1nc2c(cc1=O)CN(c1ncnc3sccc13)CC2 | 49.4 |
| CC(=O)N(C)c1nc(CN2CCCC2Cn2cncn2)cs1 (centres undefined) | -1.01 |
| O=C([C@H]1CN(Cc2nccs2)C[C@H]2OCC[C@@H]12)N1CCCC1 | -94.1 |
| NCc1cnc(Nc2ccccc2)nc1 | 8.55 |
| c1cncc(C2COC3(CCN(CC4CCOCC4)CC3)C2)c1 (centres undefined) | -10.4 |
| CC(=O)N1CCC2(CCCN(C(=O)c3ccc(Cl)c(C(F)(F)F)c3)C2)C1 (centres undefined) | -81.8 |
| COc1nc2ccccc2cc1CN1CCCC(CNC(C)=O)C1 (centres undefined) | 1.9 |
| N#Cc1ccc(CN2CCN(C(=O)CCn3cncn3)CC2)cc1 | -7.06 |
| CCCN1CCN(C(=O)c2cnccc2C)[C@H]2CS(=O)(=O)C[C@H]21 | -1.7 |
| CC(C)[C@@H]1CN(CCOc2ccccc2)C[C@H]1NS(=O)(=O)N(C)C | -43 |
| CCC(NC(=O)C1CCN(S(=O)(=O)N(C)C)CC1)c1ccc(C)c(C)c1 (centres undefined) | -1.02 |
| Cc1ccc(CNC(=O)CCC(=O)NCCC(C)C)o1 | -9.74 |
| c1ccc(N2CCC(NCCc3ccc(-n4cccn4)cc3)CC2)nc1 | 21.1 |
| CCN(C)CC1CCN(S(=O)(=O)c2cc(C)c(F)cc2Cl)C1 (centres undefined) | -8.38 |

| Structure (SMILES) | cytotoxicity at 10 µM [%] |
| --- | --- |
| Cc1ccc(C(=O)N2CCC3(CC2)CCN(Cc2ccccn2)C3=O)o1 | 2.49 |
| OCCNc1nc(NCCc2ccccc2)nc2nccnc12 | 5.91 |
| Cc1ccc(-c2ncc(C(=O)N3CCC[C@H](N)C3)c(O)n2)cc1 | -7.14 |
| CC(=O)N1CCN(C(=O)CN(C)c2ccc(Cl)cn2)CC1 | 1.79 |
| N#Cc1ccccc1OCCN1CCC(N2CCNC2=O)CC1 | -8.58 |
| O=C(NCC(c1ccccc1)N1CCOCC1)Nc1cn[nH]c1 (centres undefined) | -15.8 |
| O=C(NCc1ccccn1)Nc1cc(C(F)(F)F)c[nH]c1=O | -2.87 |
| Cn1ncc2c(N3CC[C@H](O)C3)nc(-c3ccncc3)nc21 | 4.63 |
| Cc1nc(C)n(CC2CCCN(CCOc3ccc(F)cc3)C2)n1 (centres undefined) | -3.33 |
| COC1C[C@@H]2CN(C(=O)c3[nH]nc4c3CCCC4)C[C@@H]2C1 (some centres undefined) | 0.0252 |
| CNc1nc(C(=O)N2C[C@@H]3CC[C@H]2CN(C2CCOCC2)C3)cs1 | 4.84 |
| COc1cc2c(cc1OC)S(=O)(=O)N(Cc1cc(C)on1)C2=O | 11.3 |
| c1ccc(-n2cc(CNCC3CCCN3c3cccnn3)cn2)cc1 (centres undefined) | -8.85 |
| CCCN1CCC2(CC1)CN(C(=O)c1cccnc1)c1ccc(F)cc12 | -104 |
| Cc1cnc(N2CCC3(CC2)CC3CN(C)Cc2cccnc2)nc1 (centres undefined) | -0.37 |
| O=C(c1cnc(Nc2ccccc2)nc1)N1CCC2(CCNCC2)CC1 | -5.96 |
| CCNc1ncc(CN(CCN(C)C)Cc2ccc(C)s2)cn1 | -46.1 |
| Cc1cccnc1CN(C)c1ncnc2[nH]ccc12 | 4.77 |
| CN(C)c1nccc(C2CN(c3cnccn3)CCO2)n1 (centres undefined) | 7.95 |
| CCN1CCC(CC(=O)N2CCCCC2CCn2cccn2)CC1 (centres undefined) | -5.02 |
| COc1ccc(OCc2nccc(-c3cc(C(=O)O)ccn3)n2)cc1 | -4.81 |
| Cc1cc(C)c(CCNC(=O)NCCCC(N)=O)c(C)c1 | -1.24 |

| Structure (SMILES) | cytotoxicity at 10 µM [%] |
| --- | --- |
| COCCOCC(=O)NC1CCN(c2ccccn2)CC1 | -0.555 |
| CCN1CC(COC(=O)c2cc(Br)ccc2F)CC1=O (centres undefined) | 5.09 |
| Cc1n[nH]c(C)c1CCN(C)C(=O)c1ccc(CCC(C)(C)O)cc1 | 6.15 |
| Cc1cc(C)n(CC(=O)N2CCC(Nc3cccnn3)CC2)n1 | -0.397 |
| CC(C)Sc1ccc(C(C)Nc2nc3c(cnn3C)c(=O)[nH]2)cc1 (centres undefined) | 21.4 |
| COCCOCC(=O)Nc1ccc(C)cc1Br | -6.99 |
| Cc1ccc(C)c(CSc2nnc(C(N)C(C)C)o2)c1 (centres undefined) | 9.24 |
| CCC(=O)NC1CCCN(c2cncc(OCc3ccccc3)n2)C1 (centres undefined) | -2.08 |
| CCCN(CC(=O)OC)C(=O)c1sc(C)nc1C | -2.42 |
| CN1CCOC(CN(C(=O)CCCn2cccn2)c2nccs2)C1 (centres undefined) | -22.7 |
| O=C1CCSCC(C(=O)N2CCC3(CC2)OCCO3)N1 (centres undefined) | 0.595 |
| O=C(O)c1ccc(CN2CCC(c3ccnc4ccnn34)CC2)cc1 | -29.9 |
| Cc1nc(CN(C)c2nc3c(cnn3C(C)(C)C)c(=O)[nH]2)cs1 | -5.53 |
| CCOc1ccc(C2CC(=O)NCc3nc(N)sc32)cc1CO (centres undefined) | -6.33 |
| Cc1ccc2c(c1)C1(CCNCC1)CC2NC(C)C (centres undefined) | -9.73 |
| Cc1cccnc1NCCNC(=O)C1CCN(C(=O)N(C)C)CC1 | 1.99 |
| Fc1cccc(OC2CCN(CCn3cc4ccccc4n3)CC2)c1 | 8.33 |
| O=C(CO)N1CCCC2(CCC(=O)N(CC3CC3)C2)C1 (centres undefined) | 5.75 |
| O=C(O)c1cccnc1CN1CCCCC1CCc1cccc(O)c1 (centres undefined) | -1.84 |
| CCCC(NC(=O)NCc1cccc(N(C)C)n1)c1ccccn1 (centres undefined) | 19.8 |
| Cc1noc(CCNC(=O)NCc2ccc(OC3CCCC3)cc2)n1 | 13.2 |
| CN(C(=O)Nc1nncs1)C1CCN(c2ccccc2Cl)C1=O (centres undefined) | -7.04 |

| Structure (SMILES) | cytotoxicity at 10 µM [%] |
| --- | --- |
| Cc1cccc(CN2CCC3(CCN(c4ccccn4)C3)C2=O)c1 (centres undefined) | 9.3 |
| Cc1nc(-c2ccnc(N3CCNCC3)n2)no1 | 2.63 |
| Cc1nn(C)c(N2CCOCC2)c1CNC1CCc2cc(F)ccc21 (centres undefined) | -9.95 |
| CC(O)(CN1CCC2(CC1)OCCO2)c1cccc(C(F)(F)F)c1 (centres undefined) | -9.21 |
| Cc1cnn(C2CN(Cc3ccc4c(c3)OCCO4)C2)c1 | 16.3 |
| O=C(NC1CC1)c1cccc(S(=O)(=O)NCCc2nc(C3CC3)no2)c1 | -0.714 |
| CN(Cc1ccco1)C(=O)CN1CCCC1Cn1cncn1 (centres undefined) | -24.1 |
| Cc1cc(N2CCN(C(=O)c3cn(C)c4ccccc34)CC2)nc(C)n1 | -1.96 |
| CCC(NC(=O)c1cc(CC(C)C)nn1C)c1cc(C)ccn1 (centres undefined) | -138 |
| CC(=O)N1CCN(C(=O)c2ccc(Sc3ccccn3)cc2)CC1 | 10.7 |
| Cc1cnn(CC2CCCN2CCCS(C)(=O)=O)c1 (centres undefined) | -8.18 |
| O=C(CCc1ccsc1)N1CCCC(n2cncn2)C1 (centres undefined) | -9.47 |
| CN(CC(=O)Nc1cc(-n2nnnc2C2CC2)ccc1F)C1CCC1 | 8.83 |
| Cc1cnn(C2CCCN(C(=O)c3cn(-c4ccccc4)nn3)C2)c1 (centres undefined) | -22.1 |
| CC(C)[C@@H]1CN(S(=O)(=O)Cc2ccccc2)C[C@H]1NS(=O)(=O)N(C)C | -0.625 |
| Cc1nc(CN2CCCC(CCc3c(F)cccc3F)C2)c[nH]1 (centres undefined) | -21 |
| O=C(c1nc(=O)[nH][nH]1)N1CCCC(c2cc(C(F)(F)F)[nH]n2)C1 (centres undefined) | -12.3 |
| CCCN1C(=O)[C@@H]2CC[C@H]1CN(S(=O)(=O)c1cccc(Cl)c1)C2 | -2.78 |
| O=C(Cc1ccc2c(c1)OCCO2)N1CCCC(n2ccnc2)C1 (centres undefined) | 3.8 |
| Cn1c(-c2ccccc2Cl)nc2cc(C(=O)NCC3(C)COC3)cnc21 | 1.59 |
| Cc1cc(F)ccc1N1CCCC(NC(=O)CCc2ccncc2)C1 (centres undefined) | 8.72 |
